# Results taken from ChEMBL document CHEMBL1132718, “Design and synthesis of imidazoline derivatives active on glucose homeostasis in a rat model of type II diabetes. 2. Syntheses and biological activities of 1,4-dialkyl-, 1,4-dibenzyl, and 1-benzyl-4-alkyl-2-(4',5'-dihydro-1'H-imidazol-2'-yl)piperazines and isosteric analogues of imidazoline” (J Med Chem, 1999).
# Assays:
# Rattus norvegicus [1] = test: Percent of variation of glycemia value 30 mins after glucose administration by intraperitoneal dose of 100 uM/Kg to STZ rats compared to untreated rats; type: functional; parameters: unit: %
# In short: (§1)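 STZ-diabetic rats: 3-month-old male Wistar (250 g) given streptozotocin 35 mg/kg iv. Single ip dose of 100 µmol/kg, then iv glucose 0.5 g/kg for IVGTT. Read-outs: ΔG (glycemia increment over baseline integrated over 30 min), G30 (glycemia at 30 min), K (disappearance rate 5–30 min). Expressed as percent variation versus untreated STZ rats, normalized to nondiabetic controls; 4–8 rats per compound, ±SEM.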
# Rattus norvegicus [2] = test: Rate of glucose disappearance between 5 and 30 min after glucose administration with an intraperitoneal administration of 100 (umol/kg) to STZ rats; type: functional, organism-based
# In short: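 Three-month-old male Wistar rats (250 g) made diabetic with streptozotocin 35 mg/kg iv. Single ip dose of 100 µmol/kg, then IVGTT with glucose 0.5 g/kg iv. K is the rate of glucose disappearance between 5 and 30 min after the glucose load. Expressed as percent variation between treated and untreated diabetic rats, relative to nondiabetic controls. 4–8 rats per compound, ±SEM.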
# Rattus norvegicus [3] = test: Incremental glycemia values over baseline integrated over 30 min after glucose administration (iv) at a concentration 0.5 g/kg; type: functional; parameters: unit: %; in short: as §1
# Rattus norvegicus [4] = test: Percent of variation of glycemia value 30 mins after glucose administration with a peroral administration of 100 umol/kg to STZ rats; type: functional; parameters: unit: %
# In short: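 Oral (po) dosing at 100 µmol/kg in STZ rats (male Wistar, 3 months old, 250 g, streptozotocin 35 mg/kg iv), followed by IVGTT with glucose 0.5 g/kg iv. G30 (glycemia 30 min after the glucose load) is expressed as percent variation between treated and untreated STZ rats, relative to nondiabetic controls.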
# [5] = Partition coefficient (logP); type: physicochemical; details: octanol/water
SMILES,G30 (Rattus norvegicus [1]),K (Rattus norvegicus [2]),Delta G (Rattus norvegicus [3]),G30 (Rattus norvegicus [4]),logP [5]
C=CCN1CCN(CC=C)C(C2=NCCN2)C1 (configuration not stated),30,35,19,–,–
C1CCC(N2CCN(C3CCCC3)C(C3=NCCN3)C2)C1 (configuration not stated),103,23,58,–,–
CN1CCN(Cc2ccc(Cl)cc2Cl)C(C2=NCCN2)C1 (configuration not stated),112,–,105,64,2.21
C=C(C)CN1CCN(CC(=C)C)C(C2=NCCN2)C1 (configuration not stated),96,117,116,0,1.45
N=C(N)C1CN(Cc2ccccc2)CCN1Cc1ccccc1 (configuration not stated),65,65,55,–,–
C=C(C)CN1CCN(CC(C)C)C(C2=NCCN2)C1 (configuration not stated),41,76,53,–,–
CC(C)N1CCN(c2ccccc2)CC1C1=NCCN1 (configuration not stated),15,60,0,–,–
CC(C)CN1CCN(C)CC1C1=NCCN1 (configuration not stated),48,55,113,–,–
CC(C)(C)CN1CCN(CC(C)(C)C)C(C2=NCCN2)C1 (configuration not stated),81,67,54,–,–
c1ccc2c(c1)OCC(C1=NCCN1)O2 (configuration not stated) [IDAZOXAN],48,79,8,–,–
CN1CCN(Cc2ccccc2Cl)C(C2=NCCO2)C1 (configuration not stated),0,0,8,–,–
CN1CCN(c2ccccc2Cl)CC1C1=NCCN1 (configuration not stated),17,60,10,–,–
CN1CCN(Cc2ccc(Cl)cc2Cl)C(CC2=NCCN2)C1 (configuration not stated),42,91,19,–,–
c1ccc(C(CC2=NCCN2)c2ccccn2)cc1 (configuration not stated) [MIDAGLIZOLE],121,–,32,–,–
COc1ccccc1CN1CCN(C)CC1CC1=NCCN1 (configuration not stated),36,53,31,–,–
CC(C)N1CCN(C(C)C)C(CC2=NCCN2)C1 (configuration not stated),0,79,27,–,–

SMILES,G30 (Rattus norvegicus [1]),K (Rattus norvegicus [2]),Delta G (Rattus norvegicus [3]),G30 (Rattus norvegicus [4]),logP [5]
CC(C)CN1CCN(CC(C)C)C(C2=NCCN2)C1 (configuration not stated),89,79,141,66,2.18
CN1CCN(Cc2ccc(Cl)cc2Cl)C(C2=NCCCN2)C1 (configuration not stated),30,38,47,–,–
CN1CCN(Cc2ccc(Cl)cc2Cl)C(C2=NCCN2C)C1 (configuration not stated),75,64,24,–,–
C/N=C(/N)C1CN(C(C)C)CCN1C(C)C (configuration not stated),77,62,43,–,–
CN1CCN(c2ccccc2)C(C2=NCCN2)C1 (configuration not stated),28,39,6,–,–
CN1CCN(C(C2CC2)C2CC2)C(C2=NCCN2)C1 (configuration not stated),55,47,101,–,–
CC(C)CN1CCN(C)C(C2=NCCN2)C1 (configuration not stated),21,42,40,–,–
CC(C)N1CCN(C(C)C)C(C2=NCCN2)C1 (configuration not stated),89,47,138,73,1.15
c1ccc(CN2CCN(Cc3ccccc3)C(CC3=NCCN3)C2)cc1 (configuration not stated),0,49,–,–,–
C=CCN1CCN(CC(C)C)C(C2=NCCN2)C1 (configuration not stated),55,61,115,23,1.3
C/N=C(/N)C1CN(Cc2ccccc2)CCN1Cc1ccccc1 (configuration not stated),62,60,50,–,–
CN1CCN(Cc2ccc(Cl)cc2Cl)C(c2ncc[nH]2)C1 (configuration not stated),14,37,0,–,–
CC(C)N1CCN(c2ccccc2)C(C2=NCCN2)C1 (configuration not stated),91,102,11,–,–
CCC(C)CN1CCN(CC(C)CC)C(C2=NCCN2)C1 (configuration not stated),83,82,104,4.3,3.22
C1CNC(C2CN(C(C3CC3)C3CC3)CCN2C(C2CC2)C2CC2)=N1 (configuration not stated),89,41,24,–,–
